Source: PubChem BioAssay
B2AR ag: agonists of human beta-2 adrenergic receptor inducing internalization; Am2.2-beta2AR cells, FAP receptor internalization, flow cytometry; P07550; 340,000 tested, 0.43% active; response, % (concentration not given with the values);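 active = response above a set limit, near 3 SD of response in nonfluorescent compounds, cut at about 42% in these data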
CXCR6 block: CXCR6 (human) receptor inhibition; inhibition, % at 20 µM; 360,000 tested, 0.36% active; AID 602244; O00574; CHO-K1 PathHunter CXCR6 beta-arrestin, luminescence; in the data active = inhibition above about 34%, passing the limit was not always enough;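 note: antagonist mode with CXCL16 agonist at 10 nM final; 0% = 10 nM CXCL16 with DMSO and 100% = unstimulated wells without agonist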
APJ agonist: activates the human apelin receptor APJ; P35414; CHO-K1 APJ PathHunter beta-arrestin, luminescence; 0% DMSO wells, 100% apelin; activation, % at 20 µM; 330,000 tested, 0.11% active; AID 2520;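 active = activation more than six SD over the plate average, tested at 20 µM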;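 note: 0% = DMSO alone and 100% = apelin-13 at 10 nM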
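Material: CHO-K1 APJ beta-arrestin complementation cell line; Input: cell density 1000 per well; Incubation: compound stimulation 90 min at 25 °C, detection 60 min; Signal: luminescence from split beta-galactosidase complementation, Galacton Star/Emerald II substrate; Controls: DMSO-only wells as negative, 10 nM Apelin-13 as positive control.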
APJ antag: antagonists of human APJ apelin receptor; P35414; CHO-K1 APJ beta-arrestin complementation, luminescence; inhibition, % at 20 µM; 330,000 tested, 0.32% active;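 active = inhibition above about 40% at 20 µM, limit read from the data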;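 note: cells challenged with 10 nM apelin-13 agonist together with compound; plate controls were apelin-13 plus DMSO wells for no effect and DMSO wells lacking apelin-13 for full effect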
CCR6 antag: blocks CCL20-driven beta-arrestin recruitment at human CCR6 | P51684 | CHO-K1 CCR6 PathHunter beta-arrestin, luminescence, CCL20-stimulated | inhibition, % at 20 µM | 340,000 tested, 0.49% active | AID 493098;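 active = compounds whose inhibition of the agonist-driven luminescence signal at 20 µM reaches about 50%, limit read from the data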;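 note: cells stimulated with CCL20 at 14 nM final; plate controls were DMSO with CCL20 for no effect and DMSO without agonist for full effect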
EBI2 block: antagonists of human EBI2 receptor; P32249; EBI2 beta-arrestin recruitment, luminescence, 7a,25-OHC stimulated; inhibition, % at 5 µM; 360,000 tested, 0.81% active; AID 651636; in the data active = inhibition above about 38%;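 note: enzyme fragment complementation signal reports receptor beta-arrestin coupling in cells; 0% = agonist plus DMSO wells and 100% = wells without agonist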
Target sequence (P32249 whole entry, looked up, the tested form may be a part): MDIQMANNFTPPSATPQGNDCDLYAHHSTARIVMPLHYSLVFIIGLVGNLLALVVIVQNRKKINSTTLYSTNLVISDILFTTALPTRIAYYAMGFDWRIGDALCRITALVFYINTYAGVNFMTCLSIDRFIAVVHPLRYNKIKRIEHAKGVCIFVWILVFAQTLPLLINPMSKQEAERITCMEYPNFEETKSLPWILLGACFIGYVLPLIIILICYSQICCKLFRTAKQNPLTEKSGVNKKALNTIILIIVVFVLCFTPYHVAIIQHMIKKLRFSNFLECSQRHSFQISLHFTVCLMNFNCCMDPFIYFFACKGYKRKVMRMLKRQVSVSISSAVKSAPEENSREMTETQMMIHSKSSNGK
* marks the source's active call; other numbers are inactive results; . = no result given. Hits are enriched below; roughly 1.8% of the tested compounds scored in any of these assays.

SMILES	B2AR ag	CXCR6 block	APJ agonist	APJ antag	CCR6 antag	EBI2 block
O=C(O)c1ccc(N2C(=O)/C(=C/c3ccc(-c4ccc([N+](=O)[O-])cc4)o3)C=C2c2ccccc2)cc1	-195	45*	-2	19	.	-9
CC1(Cc2ccc(F)c(Cl)c2)C(=O)Nc2c(Cl)cccc21 (centres undefined)	.	9	.	.	.	44
O=C(Nc1cccc(F)c1)C1CCCN(S(=O)(=O)c2cnc[nH]2)C1 (centres undefined)	-2	8	-2	-2	-4	2
CCOC(=O)[C@]12CCC=C1N(Cc1ccco1)C(=O)[C@H](CC(=O)NCCC(C)C)C2	.	5	.	.	.	-7
O=C1/C(=C/c2ccccc2)CN(C(=O)CCN2CCOCC2)C/C1=C\c1ccccc1	14	31	.	.	53*	18
CCOC(=O)c1ccc(NC(=O)c2nc(SC)ncc2Cl)cc1	-7	4	-5	13	21	-10
Cn1c(=S)c2[nH]c(SCC3CCCO3)nc2n(C)c1=O (centres undefined)	-9	2	.	.	26	-12
CCn1c(O)c(N=Nc2ccc3ccccc3n2)c2ccccc21	-9	4	-2	13	13	29
O=C1C=C(Nc2ccc(Cl)cc2)CC(c2ccco2)C1 (centres undefined)	-8	0	-3	13	13	18
S=C(NCCSCc1ccc(Cl)c(Cl)c1)Nc1ccccc1	47*	-11	-1	-5	0	5
CCN1C[C@@H]2[C@@H]3C(=O)N(Cc4ccccc4)C(=O)[C@@H]3[C@](CC)(C1=O)N2C(=O)c1ccc(F)cc1	-1	2	.	.	-11	5
CCOC(=O)CN1C(=O)S/C(=C/c2cccc([N+](=O)[O-])c2O)C1=O	5	36	-8	32	56*	19
CCOC(=O)c1nc2sc3c(c2c(=O)[nH]1)CCC(C)C3 (centres undefined)	56*	-1	7	10	-7	4
O=S(=O)(/C(=C\c1ccc(C(F)(F)F)cc1)c1nc2ccccc2[nH]1)c1ccccc1	22	23	.	.	.	45*
Cc1ccnc(NC(=O)c2cccc(S(=O)(=O)N3CCCC3)c2)c1	-1	-10	-3	-34	0	13
N#CC(C#N)=Cc1cn(-c2ncc(C(F)(F)F)cc2Cl)c2ccccc12	66*	6	2	-9	6	21
CC(=O)Nc1ccc(C=NN=C2c3ccccc3-c3ccccc32)cc1	92*	-1	.	.	6	25
O=[N+]([O-])c1cc(O)c2ncccc2c1	.	.	3	-58	54*	.
CC(=O)[C@]1(O)Cc2c(O)c3c(c(O)c2[C@@H](O[C@H]2C[C@H](N)[C@H](O)[C@H](C)O2)C1)C(=O)c1ccccc1C3=O	.	.	-3	36	81*	.
COCCN(C(=S)Nc1ccc(C)cc1)C(C)c1ccco1 (centres undefined)	6	9	-2	-3	15	-4
C=CCn1c(N)c(C(=O)OC(C)(C)C)c2nc3ccccc3nc21	-2	5	-10	50*	19	1
CCc1ccc(Nc2n[n+](-c3ccccc3)c(-c3c(Cl)cccc3Cl)s2)cc1	80*	17	5	27	39	-22
O=C(/C=C/c1cc(Br)ccc1O)c1ccco1	86*	30	-2	17	64*	2
CCN(CC)c1c(C)nc2ccc(C(=O)N3CCN(C(=O)c4ccco4)CC3)cn12	.	-2	.	.	.	-2
COc1ccc(C(=O)/C=C/C(=O)N(CC(=O)NC2CCCCC2)Cc2cccs2)c(O)c1	115*	72*	-3	37	92*	25
SMILES	B2AR ag	CXCR6 block	APJ agonist	APJ antag	CCR6 antag	EBI2 block
COc1ccc(CN2CCN(S(=O)(=O)c3ccccc3)CC2)c(OC)c1OC	1	-10	-3	-11	5	-10
C#CCOCCOCCOCCNc1nc(N2CCN(C(=O)CCCCCCCCCCNC(=O)[C@H](CCCCN)n3cc(C[C@@H](C)CC)nn3)CC2)nc(N2CCN(C(=O)CCCCCCCCCCNC(=O)[C@H](CCCCN)n3cc(C[C@@H](C)CC)nn3)CC2)n1	42*	8	.	.	3	-17
CCN(CC)c1ccc2nc3ccccc3[n+](CC)c2c1	4	21	-6	29	40	4
O=C1/C(=C/c2cccc(O)c2)SC(=S)N1CC1CCCO1 (centres undefined)	-3	6	-4	8	7	-7
COC(=O)c1cc(=O)n(Cc2ccc3c(c2)OCO3)c(=Nc2ccc(F)c(Cl)c2)s1	16	0	-3	16	15	64*
COCCn1c(SCC(=O)N2CCCC2)nc2c([nH]c3ccccc32)c1=O	3	7	-2	11	0	-8
Cc1ccc(C(=O)N2CCN(S(=O)(=O)c3ccc(C)cc3)CC2)cc1	-3	-3	-1	-3	16	5
C#CCOCCOCCOCCNc1nc(N2CCN(C(=O)[C@H](Cc3cc4ccccc4[nH]3)n3cc([C@@H](N)Cc4ccc(O)cc4)nn3)CC2)nc(N2CCN(C(=O)[C@H](Cc3cc4ccccc4[nH]3)n3cc([C@@H](N)CC(C)C)nn3)CC2)n1	73*	.	.	.	10	.
